The source of these data is ChEMBL document CHEMBL1133168, “Synthesis and SAR of 4-aryl-2-hydroxy-4-oxobut-2-enoic acids and esters and 2-amino-4-aryl-4-oxobut-2-enoic acids and esters: potent inhibitors of kynurenine-3-hydroxylase as potential neuroprotective agents” (J Med Chem, 2000).

Test [1] deals with Kynurenine 3-monooxygenase (Rattus norvegicus) (UniProt O88867). Description: Inhibition of Kynurenine-3-hydroxylase enzyme isolated from the rat liver at 10 uM.
The target of test [2] is Kynurenine 3-monooxygenase (Rattus norvegicus, UniProt O88867). Nature of the test: Inhibition of Kynurenine-3-hydroxylase enzyme isolated from the rat liver. The essentials:
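Enzyme source: P2 mitochondrial pellet from rat liver, resuspended in 0.32 M sucrose. Activity measured as ³HOH release from 3-[³H]-L-kynurenine at its K_m concentration, 37 °C, under conditions linear with time and enzyme protein. Five inhibitor concentrations tested. IC50 taken as the mean of at least 2 experiments run in duplicate, with variation <20%.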

Chain of Kynurenine 3-monooxygenase (O88867 whole entry): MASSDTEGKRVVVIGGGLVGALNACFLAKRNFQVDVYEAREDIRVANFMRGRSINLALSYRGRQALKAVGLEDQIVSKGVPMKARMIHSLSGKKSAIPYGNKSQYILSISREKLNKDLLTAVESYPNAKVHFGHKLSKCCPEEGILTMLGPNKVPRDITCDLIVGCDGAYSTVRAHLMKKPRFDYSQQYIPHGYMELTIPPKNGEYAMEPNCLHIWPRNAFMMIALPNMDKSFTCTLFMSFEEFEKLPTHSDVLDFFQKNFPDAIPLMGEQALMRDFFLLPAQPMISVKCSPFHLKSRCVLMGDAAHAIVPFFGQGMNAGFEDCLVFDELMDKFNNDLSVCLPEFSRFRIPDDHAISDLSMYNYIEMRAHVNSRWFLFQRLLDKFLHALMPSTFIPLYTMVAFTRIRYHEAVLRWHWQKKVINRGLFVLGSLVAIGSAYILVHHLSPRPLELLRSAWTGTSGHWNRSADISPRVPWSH
Chain of Kynurenine 3-monooxygenase (Rattus norvegicus) (O88867 whole entry, looked up): as the sequence (O88867 whole entry) above

`O=C(O)C(=O)/C=C(\O)c1ccccc1Cl` yielded an inhibition in test [1] of 33%.
`COC(=O)C(=O)/C=C(\O)c1ccc(Cl)cc1` showed an inhibition in test [1] of 38%.
On to `COC(=O)C(=N)/C=C(\O)c1ccccc1Cl`, for which the inhibition in test [1] amounted to 31%.
Take `N/C(=C\C(=O)c1ccc(F)c(Cl)c1)C(=O)O`: the IC50 in test [2] came out at 820 nM.
In turn, `COC(=O)C(=O)/C=C(\O)c1ccccc1Cl` had an inhibition in test [1] of 31%.
For `COC(=O)C(=O)/C=C(\O)c1ccc(Cl)c([N+](=O)[O-])c1`, in test [2], 11200 nM corresponded to half-maximal inhibition (IC50).
The molecule `COC(=O)C(=O)/C=C(\O)c1ccc(Cl)c(Cl)c1` gave an IC50 in test [2] of 1900 nM.
For the molecule `N/C(=C\C(=O)c1ccc(Cl)c(Cl)c1)C(=O)O`, the IC50 in test [2] is 1000 nM.
Molecule `COC(=O)C(=O)/C=C(/O)c1ccc(C)cc1` returned an inhibition in test [1] of 12%.
Take `COC(=O)C(=N)/C=C(\O)c1cccc(Cl)c1`: the IC50 in test [2] was 7900 nM.
In the case of `O=C(O)C(=O)/C=C(\O)c1ccc(Cl)c([N+](=O)[O-])c1`, in test [2], it took 2000 nM to reach half-maximal inhibition (IC50).
The molecule `COC(=O)C(=N)/C=C(\O)c1ccccc1` came in with an inhibition in test [1] of 3%.
Same read-out and setting: the result for `COC(=O)C(=O)/C=C(\O)c1ccc(F)cc1` reads 22%.
Consider `O=C(O)C(=O)/C=C(\O)c1cccc(Cl)c1`, for which, in test [2], the IC50 is 320 nM.
As for `COC(=O)C(=O)/C=C(\O)c1cccc(Cl)c1Cl`, the inhibition in test [1] worked out at 14%.
On to `COC(=O)C(=N)/C=C(\O)c1cccc(Br)c1`, for which the inhibition in test [1] was found to be 0%.
Turning to `COC(=O)C(=N)/C=C(\O)c1cccc(F)c1`, the inhibition in test [1] was 0%.
`O=C(O)C(=O)/C=C(\O)c1cccc(Cl)c1Cl` registered an inhibition in test [1] of 33%.
In test [1], `COC(=O)C(=N)/C=C(\O)c1ccc(Cl)c(Cl)c1` came in with an inhibition of 37%.
In the case of `COC(=O)C(=O)/C=C(\O)c1ccc(F)c(F)c1`, it took 3300 nM to reach half-maximal inhibition in test [2] (IC50).
In turn, `COC(=O)C(=O)/C=C(\O)c1cccc(Cl)c1` gave an IC50 in test [2] of 1900 nM.
In test [1], `O=C(O)C(=O)/C=C(\O)c1ccccc1` registered an inhibition of 0%.
Consider `COC(=O)C(=N)/C=C(\O)c1ccc(Br)cc1`, for which the inhibition in test [1] was determined as 0%.
The molecule `COC(=O)C(=O)/C=C(\O)c1ccc(Cl)c(C)c1` registered a half-maximal inhibitory concentration (IC50) in test [2] of 4900 nM.
In test [2], `O=C(O)C(=O)/C=C(\O)c1ccc(F)c(F)c1` came in with an IC50 of 120 nM.
`O=C(O)C(=O)/C=C(\O)c1ccc(Cl)cc1` registered an IC50 in test [2] of 3000 nM.
In the case of `O=C(O)C(=O)/C=C(\O)c1cccc(F)c1`, in test [2], 580 nM corresponded to half-maximal inhibition (IC50).
As to `N/C(=C\C(=O)c1cccc(Cl)c1Cl)C(=O)O`, the inhibition in test [1] turned out to be 32%.
In turn, `N/C(=C\C(=O)c1ccc(F)c(F)c1)C(=O)O` yielded a concentration for half-maximal inhibition (IC50) in test [2] of 1500 nM.
In test [2], `COC(=O)C(=O)/C=C(\O)c1cccc(F)c1` displayed an IC50 of 1600 nM.
`Cc1cc(/C(O)=C/C(=O)C(=O)O)ccc1Cl` had an IC50 in test [2] of 1700 nM.
On to `COC(=O)C(=N)/C=C(\O)c1ccc(Cl)cc1`, for which the inhibition in test [1] turned out to be 13%.
With `COC(=O)C(=O)/C=C(\O)c1ccc(Br)cc1`, the half-maximal inhibitory concentration (IC50) in test [2] was found to be 1900 nM.
`O=C(O)C(=O)/C=C(\O)c1ccccc1[N+](=O)[O-]` showed an inhibition in test [1] of 24%.
For `N/C(=C\C(=O)c1ccc(F)cc1)C(=O)O`, in test [1], the inhibition turned out to be 41%.
Take `COC(=O)C(=N)/C=C(\O)c1ccc(F)c(Cl)c1`: the inhibition in test [1] was determined as 4%.
As to `COC(=O)C(=N)/C=C(\O)c1ccc(F)cc1`, the inhibition in test [1] came out at 1%.
`COC(=O)C(=N)/C=C(\O)c1ccc(F)c(F)c1`: the IC50 in test [2] came to 3600 nM.
Turning to `N/C(=C\C(=O)c1cccc(Cl)c1)C(=O)O`, half-maximal inhibition in test [2] (IC50) was put at 2400 nM.
In test [2], `O=C(O)C(=O)/C=C(\O)c1cccc(Br)c1` had an IC50 of 1700 nM.
Turning to `N/C(=C\C(=O)c1ccccc1)C(=O)O`, in test [1], the inhibition was 17%.
The same measure, in the same setting: the result for `COC(=O)C(=O)/C=C(\O)c1ccccc1` reads 23%.
Turning to `N/C(=C\C(=O)c1ccc(Cl)cc1)C(=O)O`, the inhibition in test [1] stood at 33%.
On the same count and under the same terms, under `COC(=O)C(=N)/C=C(\O)c1ccc(Cl)c(C)c1` stands 0%.
Molecule `NC(CC(=O)c1cccc([N+](=O)[O-])c1)C(=O)O` (racemic) had an IC50 in test [2] of 8000 nM.
`COC(=O)C(=O)/C=C(\O)c1ccccc1[N+](=O)[O-]` returned an inhibition in test [1] of 1%.
Molecule `O=C(O)C(=O)/C=C(\O)c1ccc(F)c(Cl)c1` gave a concentration for half-maximal inhibition (IC50) in test [2] of 270 nM.
The same measure, in the same setting: the result for `COC(=O)C(=O)/C=C(\O)c1ccc(F)c(Cl)c1` reads 2600 nM.
As for `COC(=O)C(=N)/C=C(\O)c1ccc(C)cc1`, the inhibition in test [1] came to 4%.
The molecule `N/C(=C\C(=O)c1ccccc1Cl)C(=O)O` registered an inhibition in test [1] of 19%.
In test [2], `COC(=O)C(=O)/C=C(\O)c1cccc(F)c1F` displayed a half-inhibitory concentration (IC50) of 8100 nM.
Still for that read-out and setting: under `N[C@@H](CC(=O)c1cccc([N+](=O)[O-])c1)C(=O)O` stands 4000 nM.
Regarding `COC(=O)C(=O)/C=C(\O)c1cccc(Br)c1`, it took 2100 nM to reach half-maximal inhibition in test [2] (IC50).
On to `COC(=O)C(=N)/C=C(\O)c1cccc(Cl)c1Cl`, for which the inhibition in test [1] was 33%.

In general, inhibition refers to the share of the control response that was lost under treatment. The low end stands for little suppression, the high end for strong suppression. The IC50 is the point on the concentration scale where inhibition reaches its midpoint. Low readings indicate higher potency, high ones lower potency.
